Measured values as given in publication PMC3900310 (Annals of Clinical and Translational Neurology, 2013).
Read-outs that look alike come from different tables or passages of the source.

Key:
[1] = system: ROCK1; settings: read-out: ROCK1 IC50; cited from earlier work
[2] = Systemic physiological parameters; format: in vivo, mice; settings: 200 mg/kg
[3] = Pharmacokinetic study: plasma and brain concentrations after oral gavage; format: in vivo, mice; settings: for AUC(0-t) / Cmax / k el: male, C57BL/6, mouse, po
Procedure, shortened: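 Male mice received 100 or 200 mg/kg twice daily by orogastric gavage, five doses. Each time point, from just before the last dose, used a separate group (n = 5). Jugular blood went into K3 EDTA tubes and was spun at 1000 g for 3 min at 4°C. Brains were harvested after saline perfusion. Samples were stored at −80°C and assayed by high-resolution MS. Noncompartmental analysis used best-fit λz, plus one-compartment zero- or first-order models. Brain/plasma exposure was taken as the AUC ratio.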

[4] = molecular target: recombinant ROCK2 (Homo sapiens, UniProt O75116); test: Recombinant ROCK2 radiometric enzyme assay; format: biochemical; settings: versus ATP (Fig. 1B)
[5] = system: ROCK2; settings: read-out: ROCK2 IC50; cited from earlier work
[6] = system: focal cerebral ischemia (permanent fMCAO)
[7] = system: focal cerebral ischemia (transient fMCAO)
[8] = system: endothelial cells; settings: cited from earlier work
[9] = molecular target: recombinant ROCK1 (Homo sapiens, UniProt Q13464); test: Recombinant ROCK1 radiometric enzyme assay; format: biochemical; settings: concentrations up to 10 μmol/L, recombinant enzyme system
[10] = healthy volunteers; ref Surface Logix, Brighton, MA; cited from earlier work
[11] = system: cortical perfusion during dMCAO; test: Distal middle cerebral artery occlusion; format: in vivo, mice; settings: 200 mg/kg 90 min before dMCAO, laser speckle flowmetry
Procedure, shortened: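 Male mice (25–30 g) given test compound or vehicle (0.4% methylcellulose) by orogastric gavage. […] Mice were intubated, mechanically ventilated and femoral-artery catheterized for blood pressure and blood sampling. Cortical perfusion was imaged by laser speckle through intact skull. Per-pixel CBF was taken relative to preischemic baseline. Areas with residual CBF ≤20%, 21–30% and 31–40% were thresholded.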

[12] = system: ROCK activity (MYPT1 phosphorylation); test: MYPT1 Thr696 phosphorylation in brain and heart after systemic administration; format: in vivo, mice; settings: 10 mg/kg, intraperitoneal
[13] = plasma, one-compartment first-order kinetic absorption model, 100 mg/kg
[14] = permanent ischemia, 1 h postischemic onset, 200 mg/kg, sacrifice at 24 h
[15] = aged (12 months) mice, 1 h postischemic onset, 200 mg/kg
[16] = diabetic (db/db) mice, 1 h postischemic onset, 200 mg/kg
[17] = dose response, 24 h preischemic onset, 100 mg/kg every 12 h
[18] = dose response, 24 h preischemic onset, 200 mg/kg every 12 h
[19] = dose response, 24 h preischemic onset, 300 mg/kg every 12 h
[20] = female mice, 1 h postischemic onset, 200 mg/kg
[21] = therapeutic window, 1 h postischemic onset, 200 mg/kg
[22] = therapeutic window, 3 h postischemic onset, 200 mg/kg
[23] = therapeutic window, 6 h postischemic onset, 200 mg/kg

recombinant ROCK2, sequence (O75116 92-354 limits assumed): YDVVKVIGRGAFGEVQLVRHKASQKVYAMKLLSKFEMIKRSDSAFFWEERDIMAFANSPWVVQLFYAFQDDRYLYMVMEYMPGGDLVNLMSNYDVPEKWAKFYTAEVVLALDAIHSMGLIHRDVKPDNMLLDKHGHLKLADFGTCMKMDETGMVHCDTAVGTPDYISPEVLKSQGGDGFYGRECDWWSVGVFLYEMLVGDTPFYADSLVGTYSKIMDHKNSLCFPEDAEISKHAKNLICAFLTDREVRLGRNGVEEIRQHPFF
recombinant ROCK1, sequence (Q13464 76-338 limits assumed): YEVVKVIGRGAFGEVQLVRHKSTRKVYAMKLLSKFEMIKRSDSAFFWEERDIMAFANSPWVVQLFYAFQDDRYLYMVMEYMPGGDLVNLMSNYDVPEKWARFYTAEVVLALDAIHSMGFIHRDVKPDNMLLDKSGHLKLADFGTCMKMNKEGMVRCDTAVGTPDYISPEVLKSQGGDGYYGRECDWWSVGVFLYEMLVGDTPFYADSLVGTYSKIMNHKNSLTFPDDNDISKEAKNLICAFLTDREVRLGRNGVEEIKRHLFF

## CC(C)NC(=O)COc1cccc(-c2nc(Nc3ccc4[nH]ncc4c3)c3ccccc3n2)c1 [KD025]
[1]
  IC50: 24 µM
[2]
  arterial blood pressure lower compared with vehicle: 8%
[2]; N = 5 mice, mean ± SEM
  HR: 618 ± 19 bpm
  pCO2: 29 ± 2 mmHg
  pO2: 135 ± 13 mmHg
[2]; N = 5 mice, mean ± SEM, P = 0.06 versus vehicle
  BP: 77 ± 3 mmHg
[2]; arterial, N = 5 mice, mean ± SEM
  pH: 7.36 ± 0.02
[3]; brain, non-compartmental analysis, 100 mg/kg every 12 h, five doses, oral gavage
  λ2 (slope of the log-linear terminal phase): 0.31 1/h
[3]; brain, one-compartment first-order kinetic absorption model, 100 mg/kg
  A (absorption): 0.67 µg/mL
[3]; brain, 100 mg/kg
  AUC(0-t): 2280 ng·h/mL
  Cmax: 540 ng/mL
  k el: 8.89e-05 s⁻¹
[3]; plasma, 100 mg/kg
  AUC(0-t): 42300 ng·h/mL
  Cmax: 7280 ng/mL
  k el: 5e-05 s⁻¹
[3]; [13]
  A (absorption): 9.16 µg/mL
  Ka (absorption rate constant): 2.23 h⁻¹
  V: 11.90 L
[4]
  mode of ROCK2 inhibition: competitive with ATP
[5]
  IC50: […]
[6]; 200 mg/kg starting 1 h after permanent fMCAO, infarct volume at 24 h
  efficacy on infarct volume in permanent ischemia: lost its efficacy
[6]; [14]
  Mortality: 6/15
  Weight loss: 3.5 ± 0.3 g
[7]; 200 mg/kg twice a day for 36 h starting 1 h after ischemia onset, measured 4 weeks after ischemia
  tissue loss in the ipsilateral hemisphere versus vehicle: significantly reduced
[7]; 200 mg/kg, treatment started 6 h after ischemia onset
  efficacy on infarct volume: completely lost
[7]; 200 mg/kg, treatment starting 1 h after onset of fMCAO
  infarct volume reduction: 34%
[7]; 200 mg/kg, treatment starting 3 h after onset of fMCAO
  infarct volume reduction: 26%
[7]; 300 mg/kg dose level
  adverse effects observed: increased incidence of vomiting and respiratory difficulties
[7]; aged (12 months) male mice, 200 mg/kg starting 1 h after fMCAO
  infarct volume reduction: 34%
[7]; [15]
  Mortality: 2/8
  Weight loss: 3.4 ± 0.6 g
[7]; [16]
  Mortality: 0/8
  Weight loss: 3.8 ± 0.3 g
[7]; [17]
  Mortality: 0/6
  Weight loss: 4.3 ± 0.6 g
[7]; [18]
  Mortality: 1/8
  Weight loss: 3.5 ± 0.4 g
[7]; [19]
  Mortality: 2/9
  Weight loss: 4.5 ± 0.5 g
[7]; female mice, 200 mg/kg starting 1 h after fMCAO
  infarct volume reduction: 42%
[7]; [20]
  Mortality: 0/9
  Weight loss: 3.5 ± 0.4 g
[7]; mouse, in vivo
  effect on infarct volume in combination with atorvastatin: did not show an additive or synergistic effect
  therapeutic window of efficacy: at least 3 h
[7]; preischemic treatment, assessed at 48 h prior to sacrifice
  neurological deficits, 5-point scoring system: ameliorated
[7]; [21]
  Mortality: 1/9
  Weight loss: 5.7 ± 0.2 g
[7]; [22]
  Mortality: 0/15
  Weight loss: 5.2 ± 0.2 g
[7]; [23]
  Mortality: 1/8
  Weight loss: 5.6 ± 0.3 g
[7]; transient fMCAO model (Fig. S1)
  incidence of hemorrhagic transformation, semi-quantitative grading: did not detect an increase
[7]; type 2 diabetic db/db mice, 200 mg/kg starting 1 h after fMCAO
  infarct volume reduction: 32%
[8]
  effect in endothelial migration assays: […]
[9]
  effect on ROCK1 enzymatic activity: little effect
[10]
  side effects in phase I study: no major side effects
[11]
  area of perfusion defect versus vehicle: significantly reduced

## O=c1[nH]ccc2c(S(=O)(=O)N3CCCNCC3)cccc12 [hydroxyfasudil]
[12]
  ROCK activity measured by MYPT1 phosphorylation, relative to effect of KD025: comparable
